Data as given in the RNAGym collection of RNA variant scans (doi:10.1126/science.aae0568).
Fewer inactive variants are shown than the library holds.

B1: tRNA (parent)
chain: GUUCCGUUGGCGUAAUGGUAACGCGUCUCCCUCCUAAGGAGAAGACUGCGGGUUCGAGUCCCGUACGGAACG

Variants of: B1
Test: yeast fitness relative to wild type (ratio to wild type); higher = fitter; tRNA-Arg(CCU), competitive growth, 37 C, YPD
Outline: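 For this measurement, the tRNA-Arg(CCU) gene was varied by chemical synthesis at a 3% per-site mutation rate across 69 sites, and each variant was placed at the native genomic locus in Saccharomyces cerevisiae. The pooled strains went through a 24-hour competition in YPD at 37°C in six parallel replicates, with amplicons from start and end populations read by 100-nucleotide paired-end sequencing. Darwinian fitness relative to wild type followed from the change in each genotype's frequency. Genotypes needed ≥ 100 starting reads, and estimates < 0.5 were set to 0.5.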

Variant	yeast fitness
G25A C46U C66U	0.778
C24U C30G A45C C61G	0.568
C24U A45C A69C	0.619
G25A A36C	0.52
G25A C31U A37C G52C	≤ 0.5
C24U C29A A36G C55G A70C	≤ 0.5
C24A C31U U53A	0.786
G25C C29G C33U G39U A57U	≤ 0.5
C24U U26C C27A A69U	≤ 0.5
G25C A42G G68A	0.621
C24U G25C G56A	0.882
U26A A40U	0.809
G25A A36U C46G C62A A69C	≤ 0.5
C24G C30G C34G A70G	≤ 0.5
C24A C62A	0.598
C24U C30G G51A C60U G67A	≤ 0.5
C24U G52A G56A	0.703
G25A A70C	1.05
C24U U53A	0.626
C24U C46A A57G	0.749
C24G C34U A45C	≤ 0.5
C24G C34G U47A C49A A65G	≤ 0.5
C24G C29U C49U	≤ 0.5
C24U G41C	0.847

Variant	yeast fitness
G25U U64G	0.788
G25C U35C U59A G67U A69C	≤ 0.5
C24U G67A	0.913
C24G U59A A70U	≤ 0.5
C24A C27A U28A G67U	≤ 0.5
G25C C33U U47G C49U G52C	≤ 0.5
C24A U26G C30G A43U C62U	0.549
G25C U28A G51A	0.604
C24G C33G A36C A37C G41A A42C A65U	≤ 0.5
C24A U59A C61U	0.567
C24G C33A A70C	≤ 0.5
C24G C34G A43U	≤ 0.5
C24G C49G G67A A69C	0.521
C24A C29G A45G	≤ 0.5
G25C U26G C60U C62G U64A A69U	≤ 0.5
G25C A40C G63A	0.69
C24U G58A	0.988
G25A C33G A42G G50A G52A	≤ 0.5
C24U U32A U54A	≤ 0.5
G25C C31G G51C A65U	≤ 0.5
C24A C30U	0.538
C24U A45G A69U	0.888
G25C C29A G52A	0.505
C24G U54G G63A	0.553

Variant	yeast fitness
C24G A37G U47C U59A G67A	≤ 0.5
C24U C29U C49G	≤ 0.5
C24G G48A	0.588
C24A C29G A43C A70C	≤ 0.5
G25C U59A	0.804
C24A C60U	0.543
G25U A36U G56C A65C G67A	≤ 0.5
G25C C29A G48C C60A	≤ 0.5
C24U A37U	0.652
C24G C27G C62A	0.622
G25A A42U A57G	≤ 0.5
C24A C27A U28A C55G	≤ 0.5
C24A G52A	0.752
G25A U28G G58A C66G	0.61
G25A C34A A36C	0.587
C24U U32A C60U	≤ 0.5
C24G U26A G41C C66U	0.608
G25A U32C	0.832
C24G C29U G51C C66U	≤ 0.5
G25A A40G	0.972
G25A U28A C61U G67C	≤ 0.5
C24A C33G A40C C55U	0.888
C24A C33A C46U	0.534
C24G G38C	0.566

Variant	yeast fitness
G25C C27G U35C	≤ 0.5
C24G C29G C33A G48A C55G G68C	≤ 0.5
C24U C49A G67A	0.547
C24U C49A G67C	0.527
C24G C27A U32C U64A	≤ 0.5
G25A C49G	0.981
C24U C49G	0.724
C24U C55G G67A	≤ 0.5
C24A A70U	0.596
G25C C30A	0.792
C24U U59A A65U	≤ 0.5
U26A A37G C66A	≤ 0.5
C24G C62U A65G	0.558
C24A U26C	0.678
G25C A65U	1.03
U26A A43U	0.937
C24U G41A C62A	0.605
C24U A65C	0.739
G25C C46U G50C	≤ 0.5
C24G C31G G68C	≤ 0.5
C24U A37C G50C A69U	≤ 0.5
C24G C66G G68C	≤ 0.5
G25A C31U U64A	0.642
G25A A43U C61A	0.765

Variant	yeast fitness
C24A C33U C62U	≤ 0.5
C24G A36G A65U G68C	≤ 0.5
G25A C31A G44C	0.597
C24G A43G U47A U53A	≤ 0.5
C24G C34G A36G U53A	≤ 0.5
G25C C61U	1.1
C24U A36C A43U C61U	≤ 0.5
C24A C29G U54A	0.568
C24G A40U	0.542
C24G A70G	0.564
G25A U26A	0.839
C24U A37G A70U	0.536
C24G A37U C49U U59A	≤ 0.5
U26A C27A	0.671
G25A G50C	0.929
C24G A36G C55G	≤ 0.5
C24G G44A C46U U53C	≤ 0.5
C24U C55U	0.854
C24U C55G	0.638
C24A G63C A69C	0.621
G25C A37G A43C C55G G68A	≤ 0.5
C24G A42G C55G	≤ 0.5
C24G C34U U35A C55U	≤ 0.5
C24A G51A	0.53

Variant	yeast fitness
C24G C55G C66U	≤ 0.5
G25A G39A	0.973
C24U C31U A40C A57C C61A G67A	≤ 0.5
C24U U32A G38A A57U G68U	≤ 0.5
C24G U28G C29G	≤ 0.5
C24G C29G G39C C55A	0.592
C24A U26G G56C	≤ 0.5
C24U C29A C33U	≤ 0.5
G25C U28C A69U	0.532
G25A A40U G58C	0.973
U26A A70U	0.876
C24U U26G C30U G39C G67A A69U	≤ 0.5
C24G U64A C66A	≤ 0.5
C24G G44A C46U U53C C62U	≤ 0.5
G25A C31G A45U C61U	0.727
G25C A37U	0.56
G25C G44A A69U	0.622
C24U G48A G51A	0.665
G25A C29U C31G C55U G67C	≤ 0.5
G25C C29A G52A A65G	≤ 0.5
G25A G48A A70U	0.81
G25C C29A G48A U53G	≤ 0.5
C24G A42C C60U U64A	0.562
G25C C31U A69U	0.77

Variant	yeast fitness
C24G A36G A57G	0.533
C24G A40G A42G	0.54
C24U C33U C34G A40U G67A	0.541
C24G G41C G68C	0.592
G25A C30A C34A C49A C62G C66U A70G	0.712
C24U C30G C46G G52A G58A	0.559
C24G C33G G50U U59C	≤ 0.5
C24A U59G C62U	≤ 0.5
C24U C46A A69G	0.996
G25A C30G	0.636
G25A C30A	0.836
G25A U35C A43G	≤ 0.5
G25C C34U G41A C49G A69C	≤ 0.5
G25A C34A A40U	≤ 0.5
C24U U32G A40U U64G A65G	≤ 0.5
G25A A43C U59C	0.71
C24U C30A C60U	≤ 0.5
G25A G56C	0.711
G25A C29U G51C A70U	≤ 0.5
C24A U32C C62U	≤ 0.5
G25C G41C C46U	0.579
C24U A40C G48A	0.634
C24G A36U A65G	≤ 0.5
